Experimental data: ChEMBL document CHEMBL1138252, “Synthesis, in vitro inhibitory activity towards COX-2 and haemolytic activity of derivatives of esculentoside A” (Bioorg Med Chem Lett, 2007)

Key:
[1] = Toxicity against new Zealand rabbit blood assessed as hemolysis after 60 mins; type: tissue-based, Oryctolagus cuniculus; conditions: read-out: HD50
Summary of the method: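 Erythrocytes washed three times in PBS (pH 7.4) and diluted to a 10% suspension. Compounds were dissolved in DMSO, then diluted with PBS to 2.5–250 µg/mL. Suspension was added, and samples were stirred and incubated 60 min at 37 °C with periodic stirring. After centrifugation at 3000 rpm for 5 min, supernatant A540 was read. Haemolysis % was calculated relative to distilled water (100%).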

[2] = biological target: T1, Prostaglandin G/H synthase 2 (Homo sapiens) (UniProt P35354); conditions: Spodoptera frugiperda; Sf9; at 10 µM;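 also: recombinant human COX2 made in Sf9 insect cells, read-out is reactive oxygen species formed on arachidonic acid stimulation, measured after 30 min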
T1 sequence (whole entry): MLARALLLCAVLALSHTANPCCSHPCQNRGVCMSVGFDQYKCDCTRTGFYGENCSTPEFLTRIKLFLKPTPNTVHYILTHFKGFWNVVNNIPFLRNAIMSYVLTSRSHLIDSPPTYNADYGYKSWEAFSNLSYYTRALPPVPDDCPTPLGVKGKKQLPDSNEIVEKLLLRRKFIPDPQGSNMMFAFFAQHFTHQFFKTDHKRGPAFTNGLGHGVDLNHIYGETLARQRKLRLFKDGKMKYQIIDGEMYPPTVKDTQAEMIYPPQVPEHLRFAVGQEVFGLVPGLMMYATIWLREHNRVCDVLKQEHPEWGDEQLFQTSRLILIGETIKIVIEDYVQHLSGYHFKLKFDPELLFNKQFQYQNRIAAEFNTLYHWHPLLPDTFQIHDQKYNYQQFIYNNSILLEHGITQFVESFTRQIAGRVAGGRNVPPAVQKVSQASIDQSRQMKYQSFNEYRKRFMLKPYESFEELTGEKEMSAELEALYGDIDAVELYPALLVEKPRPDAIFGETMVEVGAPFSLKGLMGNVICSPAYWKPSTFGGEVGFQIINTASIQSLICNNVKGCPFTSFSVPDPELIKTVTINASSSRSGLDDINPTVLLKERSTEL

Row | Compound | inhibition [2] | HC50 at 1 h [1]
1 | COC(=O)[C@@]1(C)CC[C@]2(C(=O)NCCCc3ccccc3)CC[C@]3(C)C(=CC[C@@H]4[C@@]5(C)C[C@H](O)[C@H](O[C@@H]6OC[C@@H](O[C@@H]7O[C@H](CO)[C@@H](O)[C@H](O)[C@H]7O)[C@H](O)[C@H]6O)[C@@](C)(CO)[C@@H]5CC[C@]43C)[C@@H]2C1 | – | < 2.6 µM
2 | COC(=O)[C@H](NC(=O)[C@]12CC[C@](C)(C(=O)OC)C[C@H]1C1=CC[C@@H]3[C@@]4(C)C[C@H](O)[C@H](O[C@@H]5OC[C@@H](O[C@@H]6O[C@H](CO)[C@@H](O)[C@H](O)[C@H]6O)[C@H](O)[C@H]5O)[C@@](C)(CO)[C@@H]4CC[C@@]3(C)[C@]1(C)CC2)C(C)C | – | > 266 µM
3 | CCCCNC(=O)[C@]12CC[C@](C)(C(=O)OC)C[C@H]1C1=CC[C@@H]3[C@@]4(C)C[C@H](O)[C@H](O[C@@H]5OC[C@@H](O[C@@H]6O[C@H](CO)[C@@H](O)[C@H](O)[C@H]6O)[C@H](O)[C@H]5O)[C@@](C)(CO)[C@@H]4CC[C@@]3(C)[C@]1(C)CC2 | – | 15.8 µM
4 | COC(=O)[C@@]1(C)CC[C@]2(C(=O)N3CCNCC3)CC[C@]3(C)C(=CC[C@@H]4[C@@]5(C)C[C@H](O)[C@H](O[C@@H]6OC[C@@H](O[C@@H]7O[C@H](CO)[C@@H](O)[C@H](O)[C@H]7O)[C@H](O)[C@H]6O)[C@@](C)(CO)[C@@H]5CC[C@]43C)[C@@H]2C1 | 4.6% | –
5 | COC(=O)[C@@]1(C)CC[C@]2(C(=O)NCCO)CC[C@]3(C)C(=CC[C@@H]4[C@@]5(C)C[C@H](O)[C@H](O[C@@H]6OC[C@@H](O[C@@H]7O[C@H](CO)[C@@H](O)[C@H](O)[C@H]7O)[C@H](O)[C@H]6O)[C@@](C)(CO)[C@@H]5CC[C@]43C)[C@@H]2C1 | – | > 287 µM
6 | CNC(=O)[C@]12CC[C@](C)(C(=O)OC)C[C@H]1C1=CC[C@@H]3[C@@]4(C)C[C@H](O)[C@H](O[C@@H]5OC[C@@H](O[C@@H]6O[C@H](CO)[C@@H](O)[C@H](O)[C@H]6O)[C@H](O)[C@H]5O)[C@@](C)(CO)[C@@H]4CC[C@@]3(C)[C@]1(C)CC2 | – | 276 µM
7 | COC(=O)[C@@H](C)NC(=O)[C@]12CC[C@](C)(C(=O)OC)C[C@H]1C1=CC[C@@H]3[C@@]4(C)C[C@H](O)[C@H](O[C@@H]5OC[C@@H](O[C@@H]6O[C@H](CO)[C@@H](O)[C@H](O)[C@H]6O)[C@H](O)[C@H]5O)[C@@](C)(CO)[C@@H]4CC[C@@]3(C)[C@]1(C)CC2 | – | > 274 µM
8 | COC(=O)[C@@]1(C)CC[C@]2(C(=O)O)CC[C@]3(C)C(=CC[C@@H]4[C@@]5(C)C[C@H](O)[C@H](O[C@@H]6OC[C@@H](O[C@@H]7O[C@H](CO)[C@@H](O)[C@H](O)[C@H]7O)[C@H](O)[C@H]6O)[C@@](C)(CO)[C@@H]5CC[C@]43C)[C@@H]2C1 | 21.7% | 186 µM
9 | COC(=O)[C@@H](Cc1ccccc1)NC(=O)[C@]12CC[C@](C)(C(=O)OC)C[C@H]1C1=CC[C@@H]3[C@@]4(C)C[C@H](O)[C@H](O[C@@H]5OC[C@@H](O[C@@H]6O[C@H](CO)[C@@H](O)[C@H](O)[C@H]6O)[C@H](O)[C@H]5O)[C@@](C)(CO)[C@@H]4CC[C@@]3(C)[C@]1(C)CC2 | – | 204 µM
10 | COC(=O)[C@@]1(C)CC[C@]2(C(=O)N(C(=O)NC3CCCCC3)C3CCCCC3)CC[C@]3(C)C(=CC[C@@H]4[C@@]5(C)C[C@H](O)[C@H](O[C@@H]6OC[C@@H](O[C@@H]7O[C@H](CO)[C@@H](O)[C@H](O)[C@H]7O)[C@H](O)[C@H]6O)[C@@](C)(CO)[C@@H]5CC[C@]43C)[C@@H]2C1 | 75% | < 2.4 µM
11 | CCCNC(=O)[C@]12CC[C@](C)(C(=O)OC)C[C@H]1C1=CC[C@@H]3[C@@]4(C)C[C@H](O)[C@H](O[C@@H]5OC[C@@H](O[C@@H]6O[C@H](CO)[C@@H](O)[C@H](O)[C@H]6O)[C@H](O)[C@H]5O)[C@@](C)(CO)[C@@H]4CC[C@@]3(C)[C@]1(C)CC2 | – | 191 µM
12 | COC(=O)[C@@]1(C)CC[C@]2(C(=O)On3nnc4ccccc43)CC[C@]3(C)C(=CC[C@@H]4[C@@]5(C)C[C@H](O)[C@H](O[C@@H]6OC[C@@H](O[C@@H]7O[C@H](CO)[C@@H](O)[C@H](O)[C@H]7O)[C@H](O)[C@H]6O)[C@@](C)(CO)[C@@H]5CC[C@]43C)[C@@H]2C1 | – | 55.2 µM
13 | COC(=O)[C@@H](CCSC)NC(=O)[C@]12CC[C@](C)(C(=O)OC)C[C@H]1C1=CC[C@@H]3[C@@]4(C)C[C@H](O)[C@H](O[C@@H]5OC[C@@H](O[C@@H]6O[C@H](CO)[C@@H](O)[C@H](O)[C@H]6O)[C@H](O)[C@H]5O)[C@@](C)(CO)[C@@H]4CC[C@@]3(C)[C@]1(C)CC2 | – | 203 µM

Second part, led by results:

Row | inhibition [2] | Compound | HC50 at 1 h [1]
14 | 47.7% | COC(=O)[C@@H](Cc1c[nH]c2ccccc12)NC(=O)[C@]12CC[C@](C)(C(=O)OC)C[C@H]1C1=CC[C@@H]3[C@@]4(C)C[C@H](O)[C@H](O[C@@H]5OC[C@@H](O[C@@H]6O[C@H](CO)[C@@H](O)[C@H](O)[C@H]6O)[C@H](O)[C@H]5O)[C@@](C)(CO)[C@@H]4CC[C@@]3(C)[C@]1(C)CC2 | > 243 µM
15 | 56.8% | COC(=O)[C@@]1(C)CC[C@]2(C(=O)NCc3ccc(OC)cc3)CC[C@]3(C)C(=CC[C@@H]4[C@@]5(C)C[C@H](O)[C@H](O[C@@H]6OC[C@@H](O[C@@H]7O[C@H](CO)[C@@H](O)[C@H](O)[C@H]7O)[C@H](O)[C@H]6O)[C@@](C)(CO)[C@@H]5CC[C@]43C)[C@@H]2C1 | 12.7 µM
16 | 94.7% | COC(=O)[C@@]1(C)CC[C@]2(C(=O)NCCc3ccccc3)CC[C@]3(C)C(=CC[C@@H]4[C@@]5(C)C[C@H](O)[C@H](O[C@@H]6OC[C@@H](O[C@@H]7O[C@H](CO)[C@@H](O)[C@H](O)[C@H]7O)[C@H](O)[C@H]6O)[C@@](C)(CO)[C@@H]5CC[C@]43C)[C@@H]2C1 | 21.3 µM
17 | 19.4% | COC(=O)[C@@]1(C)CC[C@]2(C(=O)NCc3ccc(OC)c(OC)c3)CC[C@]3(C)C(=CC[C@@H]4[C@@]5(C)C[C@H](O)[C@H](O[C@@H]6OC[C@@H](O[C@@H]7O[C@H](CO)[C@@H](O)[C@H](O)[C@H]7O)[C@H](O)[C@H]6O)[C@@](C)(CO)[C@@H]5CC[C@]43C)[C@@H]2C1 | 215 µM
18 | 126% | COC(=O)[C@@]1(C)CC[C@]2(C(=O)NCc3ccc(Cl)cc3)CC[C@]3(C)C(=CC[C@@H]4[C@@]5(C)C[C@H](O)[C@H](O[C@@H]6OC[C@@H](O[C@@H]7O[C@H](CO)[C@@H](O)[C@H](O)[C@H]7O)[C@H](O)[C@H]6O)[C@@](C)(CO)[C@@H]5CC[C@]43C)[C@@H]2C1 | < 2.6 µM
19 | 58.1% | COC(=O)[C@@]1(C)CC[C@]2(C(=O)NCc3ccc(F)cc3)CC[C@]3(C)C(=CC[C@@H]4[C@@]5(C)C[C@H](O)[C@H](O[C@@H]6OC[C@@H](O[C@@H]7O[C@H](CO)[C@@H](O)[C@H](O)[C@H]7O)[C@H](O)[C@H]6O)[C@@](C)(CO)[C@@H]5CC[C@]43C)[C@@H]2C1 | 94.5 µM
20 | 26.9% | COC(=O)[C@@]1(C)CC[C@]2(C(=O)NCc3ccccc3)CC[C@]3(C)C(=CC[C@@H]4[C@@]5(C)C[C@H](O)[C@H](O[C@@H]6OC[C@@H](O[C@@H]7O[C@H](CO)[C@@H](O)[C@H](O)[C@H]7O)[C@H](O)[C@H]6O)[C@@](C)(CO)[C@@H]5CC[C@]43C)[C@@H]2C1 | 136 µM
21 | 82.9% | COC(=O)[C@@]1(C)CC[C@]2(C(=O)NCc3ccccc3Cl)CC[C@]3(C)C(=CC[C@@H]4[C@@]5(C)C[C@H](O)[C@H](O[C@@H]6OC[C@@H](O[C@@H]7O[C@H](CO)[C@@H](O)[C@H](O)[C@H]7O)[C@H](O)[C@H]6O)[C@@](C)(CO)[C@@H]5CC[C@]43C)[C@@H]2C1 | 42.8 µM
